Source: PMC6487498 (Toxicology and applied pharmacology, 2018)

Tests used:
[1] = tested on: LPS-activated RAW264.7 macrophages; assay: TNF-α release; assay type: cell-based, mouse; conditions: LPS 500 ng/ml, 48 h; for effect of co-incubation with RID-B on TNF-α levels: ligand with RID-B
human CB2 receptors [2] = target: T1, human CB2 receptors (Homo sapiens, UniProt P34972); assay: [35S]GTPγS binding; assay type: biochemical
[3] = tested on: primary bone marrow macrophages; assay: Osteoclast differentiation with TRAP staining; assay type: cell-based, mouse; conditions: for effect on osteoclast development, ligand alone: receptor-saturating concentration, without RID-B; for effect of co-incubation on anti-osteoclastogenic effect of RID-B: with RID-B 300 nM; for number of osteoclasts: N = 4
[4] = tested on: RAW264.7 mouse macrophage cells; assay: Cell viability; assay type: cell-based; conditions: for effect of co-incubation on RID-B cytotoxicity: with RID-B 10 μM, LPS 500 ng/ml
[5] = tested on: LPS-activated RAW264.7 macrophages; assay: Nitric oxide production; assay type: cell-based, mouse; conditions: for effect of co-incubation on NO reduction by RID-B: ligand 5 μM with RID-B 1 μM
[6] = tested on: LPS-activated RAW264.7 macrophages; assay: IL-6 release; assay type: cell-based, mouse; conditions: LPS 500 ng/ml, 48 h
[7] = tested on: CHO cells devoid of CB2 receptors; assay: G-protein activity in CHO cells devoid of CB2 receptors; assay type: biochemical, Chinese hamster; conditions: data not shown
human CB2 receptors [8] = target: T1, human CB2 receptors; assay: Competition receptor binding vs [3H]CP-55,940, CHO-hCB2 membranes
human CB2 receptors [9] = target: T1, human CB2 receptors; assay: Forskolin-stimulated adenylyl cyclase activity in CHO-hCB2 cells; assay type: cell-based
[10] = tested on: LPS-activated RAW264.7 macrophages; assay: IL-1α release; assay type: cell-based, mouse; conditions: RID-B 1 μM; LPS 500 ng/ml, 48 h
Outline: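 RAW264.7 mouse macrophages pre-incubated 1 h with test compound, then stimulated with LPS 500 ng/ml for 48 h. Media collected and stored at −20 °C. Mouse IL-1α measured by ELISA kit per manufacturer's instructions.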

[11] = tested on: CHO cells not expressing cannabinoid receptors; assay: Intracellular cAMP in CHO cells not expressing cannabinoid receptors; assay type: cell-based, Chinese hamster; conditions: data not shown
human CB1 receptors = human CB1 receptors (Homo sapiens, UniProt P21554); assay: Competition receptor binding vs [3H]CP-55,940, CHO-hCB1 membranes; conditions: RID-B 1 μM; radioligand 0.2 nM; initial binding screen, data not shown
Sequence of human CB1 receptors (P21554 whole entry): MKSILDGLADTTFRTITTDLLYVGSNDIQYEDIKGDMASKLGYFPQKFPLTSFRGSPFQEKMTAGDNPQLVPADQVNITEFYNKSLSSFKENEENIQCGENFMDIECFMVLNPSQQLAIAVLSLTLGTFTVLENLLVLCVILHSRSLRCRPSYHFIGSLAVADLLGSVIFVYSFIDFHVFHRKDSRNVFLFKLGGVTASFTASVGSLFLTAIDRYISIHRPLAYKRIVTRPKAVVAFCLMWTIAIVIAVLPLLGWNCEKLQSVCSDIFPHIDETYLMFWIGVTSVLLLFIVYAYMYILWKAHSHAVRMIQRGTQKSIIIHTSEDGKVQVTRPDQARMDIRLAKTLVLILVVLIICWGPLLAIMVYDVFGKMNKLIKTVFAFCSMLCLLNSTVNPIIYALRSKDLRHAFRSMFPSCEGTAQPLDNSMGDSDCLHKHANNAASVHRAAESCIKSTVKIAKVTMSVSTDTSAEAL

T1 sequence (P34972 whole entry): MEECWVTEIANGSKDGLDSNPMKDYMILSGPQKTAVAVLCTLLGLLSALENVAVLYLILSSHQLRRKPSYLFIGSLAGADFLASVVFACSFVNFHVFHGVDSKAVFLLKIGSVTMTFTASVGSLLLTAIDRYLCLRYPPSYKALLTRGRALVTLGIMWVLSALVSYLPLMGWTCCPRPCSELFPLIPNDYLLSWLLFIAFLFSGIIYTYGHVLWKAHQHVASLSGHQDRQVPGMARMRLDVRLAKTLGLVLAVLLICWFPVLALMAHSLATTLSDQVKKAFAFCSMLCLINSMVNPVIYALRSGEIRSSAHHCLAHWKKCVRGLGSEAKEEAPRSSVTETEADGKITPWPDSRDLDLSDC

For `CCCCCCC(C)(C)c1ccc(C2CC(O)CCC2CCCO)c(O)c1` (stereo not drawn) [CP-55,940, 5-(1,1-dimethylheptyl)-2-[5-hydroxy-2-(3-hydroxypropyl)cyclohexyl]phenol], which “effect of co-incubation with RID-B on TNF-α levels” value [1] is on record?
Its value is “have no effect”.

And the Emax (human CB2 receptors [2]; read-out: G-protein activation Emax)?
The Emax was 25.4 ± 3%.

What about the “effect on osteoclast development, ligand alone” value [3] of the same molecule?
The value was “marginally reduced osteoclast formation”.

And the “effect of co-incubation on anti-osteoclastogenic effect of RID-B” value [3]?
The value was “significantly attenuated the anti-osteoclastogenic effects produced by RID-B”.

And the “effect of co-incubation on RID-B cytotoxicity” value [4]?
Its value is “attenuated”.

Which results are given for `COc1ccc(C(=O)c2c(C)n(CCN3CCOCC3)c3cc(I)ccc23)cc1` [AM-630]?
effect of co-incubation with RID-B on TNF-α levels [1]: significantly increases TNF-α levels; effect of co-incubation on NO reduction by RID-B ([5]; LPS 500 ng/ml, 48 h): did not alter NO levels compared to RID-B administered alone; number of osteoclasts ([3]; AM-630 alone (1 μM in Fig. 7), vehicle 339.1 ± 15.6): 168.1 ± 15.4 osteoclasts per well

How did the “TNF-α level, ligand alone” value ([1]; without RID-B, N = 4) turn out when `Cc1c(C(=O)NN2CCOCC2)nn(-c2ccc(Cl)cc2Cl)c1-c1ccc(I)cc1` [AM-281] was run?
The value was 21.3 ± 0.21 ng/mL.

What about the “effect of co-incubation with RID-B on TNF-α levels” value [1] of the same molecule?
The value was “significantly increases TNF-α levels”.

And the “effect of co-incubation on NO reduction by RID-B” value ([5]; LPS 500 ng/ml, 48 h)?
Its value is “did not alter NO levels compared to RID-B administered alone”.

What about the “effect on osteoclast development, ligand alone” value [3] of the same molecule?
The value was “significantly reduce osteoclast development”.

What about the “effect of co-incubation on anti-osteoclastogenic effect of RID-B” value [3] of the same molecule?
Its value is “little consequence on the effects of RID-B”.

What about the “IL-6 level, ligand alone” value ([6]; without RID-B, N = 4) of the same molecule?
The value was 1040 ± 119.4 pg/mL.

And the “effect of co-incubation on RID-B cytotoxicity” value [4]?
Its value is “attenuated”.

Which “effect of co-incubation on NO reduction by RID-B” value ([5]; LPS 500 ng/ml, 48 h) does the source give for SR-144528 [reference compound] here?
The value was “did not alter NO levels compared to RID-B administered alone”.

How did the “effect on TNF-α levels” value ([1]; RID-B 1 μM) turn out when `CCC(=C(c1ccc(OCCN2CCCC2)cc1)c1ccc(OCCN2CCCC2)cc1)c1ccccc1` [RID-B, ridaifen-B] was run?
The value was “slight but non-significant increase in TNF-α levels”.

And the “effect on EC50 values of LPS for NO production” value ([5]; RID-B 300 nM, 500 nM, 1 μM)?
The value was “did not alter the EC50 values of LPS”.

What about the “reduction of NO production vs cells treated only with LPS” value ([5]; RID-B 1 μM alone, LPS 500 ng/ml, 48 h, N = 10) of the same molecule?
The value was 30.1 ± 5.1%.

And the NO reduction ([5]; RID-B 1 μM co-incubated with CP-55,940 2 μM, LPS 500 ng/ml, 48 h, N = 10)?
The NO reduction was 9.3 ± 4.6%.

What about the “NO levels reduced to” value ([5]; RID-B 1 μM co-incubated with JWH-015 5 μM, LPS 500 ng/ml, 48 h, N = 4) of the same molecule?
Its value is 51.1 ± 6.4%.

And the “Emax of LPS-induced NO production” value ([5]; co-incubation with RID-B 300 nM, 48 h, N = 3)?
Its value is 19.4 ± 3.8 µM.

And the “Emax of LPS-induced NO production” value ([5]; co-incubation with RID-B 500 nM, 48 h, N = 3)?
Its value is 22.0 ± 9.9 µM.

What about the “Emax of LPS-induced NO production” value ([5]; co-incubation with RID-B 1 μM, 48 h, N = 4) of the same molecule?
Its value is 18.2 ± 4.7 µM.

And the “G-protein activation Imax (decrease below basal levels)” value (human CB2 receptors [2]; inverse agonism, N = 3)?
Its value is −31.2 ± 0.37%.

And the “effect on G-protein activity” value [7]?
The value was “no effect on G-protein activity”.

What about the number of osteoclasts ([3]; RID-B 300 nM alone, vehicle 339.1 ± 15.6) of the same molecule?
The number of osteoclasts was 174.4 ± 19.2 osteoclasts per well.

What about the number of osteoclasts ([3]; RID-B 300 nM co-incubated with AM-630) of the same molecule?
The number of osteoclasts was 94.6 ± 15.6 osteoclasts per well.

And the “maximal decrease in the number of osteoclasts” value ([3]; RID-B 300 nM, M-CSF and RANKL, 4 days, drugs on days 2 and 3)?
Its value is 48.6%.

What about the “displacement of [3H]-CP-55,940 from human CB2 receptors” value (human CB2 receptors [8]; RID-B 1 μM, radioligand 0.2 nM, initial binding screen, data not shown) of the same molecule?
Its value is greater than 50%.

And the “selectivity (affinity) for CB2 over CB1 receptors” value (human CB2 receptors [8]; ratio of Ki values)?
Its value is 17 fold.

What about the “Imax, increase of adenylyl cyclase activity (elevated cAMP levels)” value (human CB2 receptors [9]; 10 μM forskolin, inverse agonism, N = 3) of the same molecule?
The value was 398 ± 30%.

And the “decrease in the potency of WIN-55,212-2 to inhibit adenylyl cyclase activity” value (human CB2 receptors [9]; RID-B 3 μM co-incubation, efficacy unchanged, parallel rightward shift)?
The value was 11.2 fold.

What about the Kb (human CB2 receptors [9]; read-out: antagonist dissociation constant (Kb), RID-B 3 μM against WIN-55,212-2, N = 3) of the same molecule?
The Kb was 0.294 µM.

What about the “reduction of LPS-induced IL-6 increase” value ([6]; RID-B 1 μM) of the same molecule?
Its value is 45%.

What about the IL-6 level ([6]; RID-B 1 μM, N = 4) of the same molecule?
The IL-6 level was 349.9 ± 34.9 pg/mL.

And the IL-1α level [10]?
The IL-1α level was 73.1 ± 4.7 pg/mL.

What about the “reduction of IL-1α level” value [10] of the same molecule?
The value was 52.3%.

And the “effect on intracellular cAMP levels” value [11]?
Its value is “does not alter intracellular cAMP levels”.

What about the “decrease of cell viability” value ([4]; RID-B 10 μM alone, 4 h exposure to LPS, N = 4) of the same molecule?
Its value is 34.0 ± 5.4%.

What about the “effect on cell viability” value ([4]; RID-B 1 or 3 μM, forty-eight hour exposure to LPS 500 ng/ml) of the same molecule?
Its value is “no effect on cell viability”.

And the “displacement of [3H]-CP-55,940 from human CB1 receptors” value (human CB1 receptors)?
The value was greater than 50%.

What does the source list for `CCCn1c(C)c(C(=O)c2cccc3ccccc23)c2ccccc21` [JWH-015]?
effect of co-incubation with RID-B on TNF-α levels [1]: have no effect; effect on osteoclast development, ligand alone [3]: significantly reduce osteoclast development; effect of co-incubation on anti-osteoclastogenic effect of RID-B [3]: little consequence on the effects of RID-B
